A selection: hits, their analogues and other compounds. The true share with any hit is near 2.2%.
NR2E3 ag-1 = agonists of human NR2E3 nuclear receptor | CHO-S Gal4-NCOR/VP16-NR2E3 two-hybrid, luciferase | inhibition of corepressor binding, % at 3.98 µM | 0.35% of 360,000 active | AID 602229;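 active means inhibition above the mean of all tested compounds plus 3 SD, cut at about 70% in these data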;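 further: higher means lower luciferase signal from less NR2E3 corepressor binding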
Target sequence (Q9Y5X4 whole entry, looked up, the tested form may be a part): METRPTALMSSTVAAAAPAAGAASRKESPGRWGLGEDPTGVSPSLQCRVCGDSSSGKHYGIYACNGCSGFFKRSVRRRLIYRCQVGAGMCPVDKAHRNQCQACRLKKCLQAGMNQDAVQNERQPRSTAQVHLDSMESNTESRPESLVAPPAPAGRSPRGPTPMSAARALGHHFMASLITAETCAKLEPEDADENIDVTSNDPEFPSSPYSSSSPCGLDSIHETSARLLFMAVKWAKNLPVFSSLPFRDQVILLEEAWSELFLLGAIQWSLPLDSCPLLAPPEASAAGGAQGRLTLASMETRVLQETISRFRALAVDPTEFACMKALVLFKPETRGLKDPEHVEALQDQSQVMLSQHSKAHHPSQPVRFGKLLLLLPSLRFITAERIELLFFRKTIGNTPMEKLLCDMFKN
HIV Env fusion = blocks HIV Env-driven cell-cell fusion. HeLa-JRFL Env/CEM21 cell fusion, luciferase. inhibition, % at 12.3 µM. 1.1% of 360,000 active;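 active means mean replicate inhibition score of at least 50 and every replicate individually at or above 50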
GalR3 antagonist = blocks the human galanin receptor 3; O60755; HEK293 GalR3-CNG cAMP membrane potential fluorescence; galR3 body fused to GalR1 C-terminus; inhibition, % at 3 µM; 0.44% of 360,000 active;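 active means inhibition above the screen-wide average plus 3 SD, cut at about 13% in these data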;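 further: forskolin and galanin both at EC90 stimulate the cells; cAMP rise reported by CNG channel membrane potential dye signal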
V-ATPase pH = regulators of yeast V-ATPase proton transport; 0.37% of 350,000 active; response, % at 10 µM; S. cerevisiae, pHLuorin cytosolic pH fluorescence; AID 504577; in the data active means response mostly above about 7.3%, no sharp cut-off; inactive means mostly below about 5.4%; further: actives read high
GAA850 FXN act = increases GAA850 frataxin promoter reporter activity; HEK293 lucGAA850 FXN promoter luciferase reporter, 24 h; percent of 10 µM SAHA response; activation, % at 6 µM; 0.56% of 360,000 active;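 active means activation above the average of all compounds screened plus 3 SD, cutoff fixed separately per campaign, cut at about 7.5% in these data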
NR2E3 ag-2 = NR2E3 (human) agonism; Q9Y5X4; GST-NR2E3/biotin-RetCOR TR-FRET, 1536-well; inhibition of corepressor binding, % at 4.78 µM; 0.12% of 320,000 active; AID 2300;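 active means percent inhibition above the cutoff of mean plus 3 SD of all tested compounds, set per screening campaign, cut at about 20% in these data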
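Test system: GST-NR2E3 and biotin-RetCOR proteins | Quantity: 1.35 nM GST-tagged NR2E3 final | Medium: Tris pH 7.5 | Also added: 7 nM biotin-RetCOR | Dosing: Compound at 4.8 µM, single dose | Timing: 5 h at 4 °C | Detection: Time-resolved FRET | Read-out basis: Percent inhibition | Benchmarks: Biotin wells as high control, 0.6% DMSO wells as low control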
NR2E3 ag confirm = NR2E3 agonism confirmed in two-hybrid assay; CHO-S mammalian two-hybrid NR2E3-NCOR, luciferase luminescence; shares compounds with NR2E3 ag-1; inhibition, % at 3.98 µM; 51% of 2,300 active;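 active means average inhibition above a cutoff equal to the mean inhibition of all tested compounds plus one SD, cut at about 70% in these data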
VP16 counter = GAL4-VP16 reporter inhibition in NR2E3 agonist counterscreen. 29% of 2,300 active. shares compounds with NR2E3 ag-1. inhibition, % at 3.98 µM. CHO-S GAL4-VP16 luciferase reporter, luminescence;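 active means mean inhibition above a cutoff equal to the average over all tested compounds plus one standard deviation, cut at about 70% in these data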;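 further: luciferase from a UAS reporter driven by GAL4-VP16 transactivation; higher means less reporter light so more repression of VP16 activity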
Numbers stand for hits; . = inactive; ? = inconclusive; / = no result shown.

SMILES	NR2E3 ag-1	HIV Env fusion	GalR3 antagonist	V-ATPase pH	GAA850 FXN act	NR2E3 ag-2	NR2E3 ag confirm	VP16 counter
O=C(CCN1C(=O)/C(=C/c2ccc3c(c2)OCO3)SC1=S)Nc1cccc(C(=O)O)c1	.	.	.	.	.	.	/	/
Cc1ccc2[nH]c3c(N4CCN(Cc5ccccc5)CC4)ncnc3c2c1	79	97	.	.	.	.	88	74
C[C@H]1CN([C@@H](C)CO)S(=O)(=O)c2ccc(C#Cc3ccccc3)cc2O[C@H]1CN(C)C	/	.	/	/	/	/	/	/
O=C(NCCC1=CCCCC1)c1ccc(Cl)c(S(=O)(=O)N2CCCCC2)c1	.	.	.	.	.	.	.	.
CN1CCN(C(=S)NC(=O)c2ccc(Br)cc2)CC1	.	.	.	.	.	.	/	/
O=C(OCCN1C(=O)c2ccccc2C1=O)c1cc(S(=O)(=O)N2CCOCC2)ccc1Cl	.	/	.	.	.	.	/	/
CN(c1ccccc1)S(=O)(=O)c1cccc(NC(=O)c2ccncc2)c1	.	.	.	.	.	.	.	.
Cc1ccc(CNC(=O)CSc2nc3ccsc3c(=O)n2Cc2ccccn2)cc1	.	?	.	.	.	.	/	/
CCOC(=O)C1=C(CSc2nc(CC)c(C)cc2C#N)OC(N)=C(C#N)C1c1ccccc1 (stereo not given)	.	/	.	.	.	.	/	/
CCOc1ccc(S(=O)(=O)n2cnc3cc(C)c(C)cc32)cc1	.	/	.	.	.	.	83	76
Nc1nc2c(nnn2C2CC(O)C(CO)O2)c(=O)[nH]1 (stereo not given)	.	.	.	/	/	/	.	.
C[C@@H]1CCCCO[C@@H](CN(C)C(=O)Cc2ccccc2)[C@@H](C)CN([C@H](C)CO)C(=O)c2cc(NC(=O)CCCCCC(=O)Nc3ccccc3N)ccc2O1	/	.	/	/	/	/	/	/
O=C(NCc1ccccc1)c1cccc2c(-c3ccc(F)c(F)c3)coc12	.	/	/	/	.	/	/	/
COc1ccc(C(=O)Oc2cc3c4c(c2)C(C)=CC(C)(C)N4C(=O)C3=O)cc1OC	.	.	.	.	.	.	/	/
Nc1nc2ccc(Cl)cc2cc1C(=O)NCc1ccc(Oc2ccccc2)cc1	95	/	/	/	/	/	94	82
CC(C)CC(N)c1csc(NC(=O)Nc2ccccc2Cc2ccccc2)n1 (stereo not given)	.	.	.	/	.	/	/	/
Cc1ccc2nc(-c3ccc(NS(=O)(=O)c4ccccc4)cc3)sc2c1	.	.	.	.	.	.	/	/
Cc1ccn2c(Nc3ccccc3C)c(-c3ccccn3)nc2c1	97	.	.	.	.	.	.	.
Fc1ccc2cnc(-c3ccccc3)c(-c3ccc(C(F)(F)F)cc3)c2c1	.	.	.	.	.	.	/	/
O=C(C[C@@H]1CC[C@H](NC(=O)Nc2cc(F)ccc2F)[C@H](CO)O1)NCCCN1CCOCC1	/	.	/	/	/	/	/	/
Cc1ccc2c(c1)[nH]c1c(N3CCN(Cc4ccccc4)CC3)ncnc12	.	63	.	.	.	.	86	74
C=CCn1c(SCC(=O)Nc2ccc(F)cc2F)nc2c([nH]c3ccccc32)c1=O	.	.	.	.	.	.	/	/
Cc1cccn2c(=O)c3cc(C(=O)NCC(C)C)sc3nc12	.	.	.	.	.	.	/	/
Cn1cnc(S(=O)(=O)N2C[C@H](O)COC[C@H]3O[C@@H](CC(=O)NC4Cc5ccccc5C4)CC[C@@H]32)c1	/	.	/	/	/	/	/	/
O=C(COc1ccccc1-c1ccccc1)NN=C1CCCC1	.	.	.	.	.	.	.	.
COc1cccc2[nH]c3c(N4CCN(Cc5ccc6c(c5)OCO6)CC4)ncnc3c12	/	/	.	/	/	.	/	/
COc1ccccc1N1CCN(C(=O)C2CCCN(S(=O)(=O)c3ccc4c(c3)oc(=O)n4C)C2)CC1 (stereo not given)	85	.	.	.	.	.	.	.
COc1cc(C=O)c(Br)cc1OCC(=O)NCCc1ccccc1	.	.	.	.	.	.	/	/

Screening results as filed in PubChem BioAssay.
